Results as given in ChEMBL document CHEMBL3407426, “Synthesis and biological evaluations of novel endomorphin analogues containing α-hydroxy-β-phenylalanine (AHPBA) displaying mixed μ/δ opioid receptor agonist and δ opioid receptor antagonist activities” (Eur J Med Chem, 2015).
The source made the active and inactive calls. Where a SMILES comes first, the peptide text is derived from it. [ ]: non-standard residue; d: D form. ξ: configuration not given here. Dmt = Cc1cc(O)cc(C)c1C[C@H](N)C(=O)O; ξTiq(1-COOH) = O=C(O)C1NCCc2ccccc21

Columns and labels:
[1] = biological target: Mu-type opioid receptor (Homo sapiens) (UniProt P35372); assay: Agonist activity at mu opioid receptor (unknown origin) expressed in HEK293 cells assessed as change in cell morphology at 3.3 uM measured over 30 mins by label free binding assay relative to DAMGO; type: cell-based
Summary of the method: (§1)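 Label-free biosensor (BIND) measuring cell spreading as increase in peak wavelength value. MOR in HEK293 cells, DOR in CHO cells, seeded 2 × 10⁴/well on fibronectin/collagen/albumin-coated plates and incubated overnight. Assay buffer was HBSS with 0.5–1% DMSO, equilibrated 30 min at room temperature before a baseline read. Compound added to a final 3.3 µM and read over 30 min. Response given as % of DAMGO 300 nM (MOR, n = 2) or DPDPE 10 nM (DOR, n = 4).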

[2] = system: Mus musculus; assay: Antinociceptive activity in wild type C57BL/6J mouse assessed as latency to withdrawal tail at 100 nmol, icv treated with delta opioid receptor anatgonist naltrindole for 20 mins prior to compound treatment measured after 30 mins by 55 degC warm-water tail withdrawal assay; type: functional, organism-based
Summary of the method: (§2)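 Tail-withdrawal test at 55 °C, read 30 min after i.c.v. dosing (100 or 30 nmol), in MOR KO or KOR KO mice. Wild-type C57BL/6J mice were instead pretreated with naltrindole 20 mg/kg, route given as i.p. in the methods and s.c. in the legend, 20 min before dosing. n = 8 mice; one-way ANOVA with Tukey's test.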

[3] = system: Mus musculus; assay: Antinociceptive activity in kappa opioid receptor knock out mouse assessed as latency to withdrawal tail at 100 nmol, icv after 30 mins by 55 degC warm-water tail withdrawal assay; type: functional, organism-based; summary of the method: as §2
[4] = biological target: T1, Delta-type opioid receptor (Homo sapiens, UniProt P41143); assay: Agonist activity at delta opioid receptor (unknown origin) expressed in CHO cells assessed as inhibition of forskolin-induced cAMP production at 500 nM after 30 mins by europium cryptate/d2 dye-based FRET analysis relative to DPDPE; type: functional, cell-based
Summary of the method: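 DOR-expressing CHO cells, 20,000/well, exposed to test compound at 500 nM with 4 µM forskolin in PBS containing 1 mM IBMX for 30 min at room temperature. Cells then lysed with Europium cryptate and d2 acceptor reagents for 1 h, and cAMP read by FRET. Expressed as % of the 500 nM DPDPE response, n = 4.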

[5] = biological target: T1, Delta-type opioid receptor; assay: Agonist activity at delta opioid receptor (unknown origin) expressed in CHO cells assessed as change in cell morphology at 3.3 uM measured over 30 mins by label free binding assay relative to DPDPE; type: cell-based; summary of the method: as §1
[6] = system: Mus musculus; assay: Antinociceptive activity in mu opioid receptor knock out mouse assessed as latency to withdrawal tail at 100 nmol, icv after 30 mins by 55 degC warm-water tail withdrawal assay; type: functional, organism-based; summary of the method: as §2
[7] = system: Mus musculus; assay: Antinociceptive activity in icv dosed C57BL/6J mouse assessed as latency to withdrawal tail after 20 mins by 55 degC warm-water tail withdrawal assay; type: functional
Summary of the method: (§3)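 Mouse 55 °C warm-water tail-withdrawal test with a baseline latency taken before dosing and a 15 s cut-off. Single i.c.v. injection of 5 µL into the lateral ventricle under light isoflurane. Latency measured at 10-min intervals, with dose–response values taken at peak: 20 min for peptides, 30 min for morphine. Mean % antinociception from 8 mice; ED₅₀ with 95% CI.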

[8] = Half life in rat brain homogenate at 10 uM; type: ADME, tissue-based
Summary of the method: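 Peptide at a final 10 µM in rat brain homogenate (protein 21.2 mg/mL), incubated at 37 °C. Aliquots quenched in acetonitrile with internal standard in triplicate, centrifuged, and analysed by LC-MS/MS in MRM mode. Half-life from pseudo-first-order loss of the analyte/internal-standard ratio; mean of at least three experiments ± SEM.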

[9] = biological target: Mu-type opioid receptor (Rattus norvegicus, UniProt P33535); assay: Displacement of [3H]DAMGO from rat cortex mu opioid receptor after 30 mins by liquid scintillation counting analysis
Summary of the method: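 Rat cortex membranes prepared in 50 mM Tris pH 7.4, spun 16,500 rpm for 10 min, and incubated 30 min at 37 °C. Competition against [³H]DAMGO. Assay ended by filtration on BSA-soaked GF/B filters. Ki values are means of two experiments.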

[10] = biological target: Delta-type opioid receptor (Rattus norvegicus, UniProt P33533); assay: Displacement of [3H]DPDPE from rat cortex delta opioid receptor after 2.5 hrs by liquid scintillation counting analysis
[11] = system: Mus musculus; assay: Toxicity in C57BL/6J mouse assessed as impairment of locomotor co-ordination at 100 nmol, icv administered 15 mins prior to assessment in accelerated speed trials measured over 60 mins by rotorod test; type: organism-based; details: in vivo, icv_or_intrathecal, 1 h
Summary of the method: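 Rotorod test after seven habituation trials, the last used as baseline. Mice given vehicle (50% DMSO) or 100 nmol i.c.v. Latency to fall recorded over 60 min and expressed as % change from baseline per 10 min. 8–18 mice; two-way ANOVA.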

[12] = system: Mus musculus; assay: Inhibition of kappa opioid receptor agonist U50,488-induced antinociceptive activity in C57BL/6J mouse assessed as latency to withdrawal tail at 30 nmol, icv administered 90 mins prior to U50,488 treatment measured after 40 mins by 55 degC warm-water tail withdrawal assay; type: functional, organism-based
Summary of the method: (§4)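 C57BL/6J mice given 30 nmol i.c.v. 90 min before morphine 10 mg/kg i.p., U50,488 10 mg/kg i.p., or SNC-80 100 nmol i.c.v. Tail-withdrawal at 55 °C measured 40 min after the agonist. n = 8 mice; Student's t-test.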

[13] = system: Mus musculus; assay: Inhibition of mu opioid receptor agonist morphine-induced antinociceptive activity in C57BL/6J mouse assessed as latency to withdrawal tail at 30 nmol, icv administered 90 mins prior to morphine treatment measured after 40 mins by 55 degC warm-water tail withdrawal assay; type: functional, organism-based; summary of the method: as §4
[14] = system: Mus musculus; assay: Inhibition of delta opioid receptor agonist SNC-80-induced antinociceptive activity in C57BL/6J mouse assessed as latency to withdrawal tail at 30 nmol, icv administered 90 mins prior to SNC-80 treatment measured after 40 mins by 55 degC warm-water tail withdrawal assay; type: functional, organism-based; summary of the method: as §4
[15] = biological target: T1, Delta-type opioid receptor; assay: Agonist activity at delta opioid receptor (unknown origin) expressed in CHO cells assessed as change in cell morphology measured over 30 mins by label free binding assay; type: cell-based
Summary of the method: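 DOR-expressing CHO cells on coated plates in a label-free BIND biosensor, with the increase in peak wavelength value read over 30 min after compound addition. HBSS buffer with 0.5–1% DMSO, baseline read first. Points are means of two separate assays.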

[16] = system: Mus musculus; assay: Antinociceptive activity in icv dosed C57BL/6J mouse assessed as latency to withdrawal tail administered first dose for 8 hrs followed by second dose measured after 20 mins by 55 degC warm-water tail withdrawal assay; type: functional
Summary of the method: (§5)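 Acute tolerance in the mouse 55 °C warm-water tail-withdrawal test, 15 s cut-off. First i.c.v. dose at time 0 (morphine 3 nmol or test peptide 2 nmol), then a second i.c.v. dose of 0.1–100 nmol 8 h later. Latency read 30 min after the second dose for morphine and 20 min for the peptide. n = 8 mice per point; ED₅₀ with 95% CI by nonlinear regression.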

[17] = system: Mus musculus; assay: Antinociceptive activity in wild type C57BL/6J mouse assessed as latency to withdrawal tail at 30 nmol, icv treated with delta opioid receptor anatgonist naltrindole for 20 mins prior to compound addition measured after 30 mins by 55 degC warm-water tail withdrawal assay; type: functional, organism-based; summary of the method: as §2
[18] = system: Mus musculus; assay: Antinociceptive activity in C57BL/6J mouse assessed as latency to withdrawal tail at 100 nmol, icv measured up to 80 mins by 55 degC warm-water tail withdrawal assay; type: functional, organism-based; summary of the method: as §3
[19] = system: Mus musculus; assay: Antinociceptive activity in mu opioid receptor knock out mouse assessed as latency to withdrawal tail at 30 nmol, icv after 30 mins by 55 degC warm-water tail withdrawal assay; type: functional, organism-based; summary of the method: as §2
[20] = system: Mus musculus; assay: Antinociceptive activity in kappa opioid receptor knock out mouse assessed as latency to withdrawal tail at 30 nmol, icv after 30 mins by 55 degC warm-water tail withdrawal assay; type: functional, organism-based; summary of the method: as §2
[21] = system: Mus musculus; assay: Antinociceptive activity in icv dosed C57BL/6J mouse assessed as latency to withdrawal tail after 30 mins by 55 degC warm-water tail withdrawal assay; type: functional; summary of the method: as §3
[22] = system: Mus musculus; assay: Antinociceptive activity in icv dosed C57BL/6J mouse assessed as latency to withdrawal tail administered first dose for 8 hrs followed by second dose measured after 30 mins by 55 degC warm-water tail withdrawal assay; type: functional; summary of the method: as §5

T1 sequence (P41143 whole entry): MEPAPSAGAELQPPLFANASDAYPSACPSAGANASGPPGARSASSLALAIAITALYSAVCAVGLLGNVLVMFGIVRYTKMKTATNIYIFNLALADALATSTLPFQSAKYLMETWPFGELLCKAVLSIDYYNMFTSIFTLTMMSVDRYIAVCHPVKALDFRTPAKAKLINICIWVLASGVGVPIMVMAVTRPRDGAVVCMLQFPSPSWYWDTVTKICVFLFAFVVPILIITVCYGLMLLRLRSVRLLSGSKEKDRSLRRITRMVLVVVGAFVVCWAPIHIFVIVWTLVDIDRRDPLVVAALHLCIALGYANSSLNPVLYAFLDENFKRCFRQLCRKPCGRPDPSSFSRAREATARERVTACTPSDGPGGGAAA
Sequence of Mu-type opioid receptor (P33535 whole entry): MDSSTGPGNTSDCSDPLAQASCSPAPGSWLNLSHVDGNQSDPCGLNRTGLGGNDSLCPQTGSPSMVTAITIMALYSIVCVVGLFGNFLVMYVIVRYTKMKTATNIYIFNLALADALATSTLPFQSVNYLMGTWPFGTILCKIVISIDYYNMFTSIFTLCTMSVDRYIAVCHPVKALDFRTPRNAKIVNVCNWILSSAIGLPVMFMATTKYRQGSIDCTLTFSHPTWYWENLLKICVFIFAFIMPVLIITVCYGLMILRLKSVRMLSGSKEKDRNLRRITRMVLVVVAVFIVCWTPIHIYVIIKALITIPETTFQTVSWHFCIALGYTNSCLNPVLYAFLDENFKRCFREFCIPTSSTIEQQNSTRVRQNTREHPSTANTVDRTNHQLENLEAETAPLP
Sequence of Mu-type opioid receptor (Homo sapiens) (P35372 whole entry): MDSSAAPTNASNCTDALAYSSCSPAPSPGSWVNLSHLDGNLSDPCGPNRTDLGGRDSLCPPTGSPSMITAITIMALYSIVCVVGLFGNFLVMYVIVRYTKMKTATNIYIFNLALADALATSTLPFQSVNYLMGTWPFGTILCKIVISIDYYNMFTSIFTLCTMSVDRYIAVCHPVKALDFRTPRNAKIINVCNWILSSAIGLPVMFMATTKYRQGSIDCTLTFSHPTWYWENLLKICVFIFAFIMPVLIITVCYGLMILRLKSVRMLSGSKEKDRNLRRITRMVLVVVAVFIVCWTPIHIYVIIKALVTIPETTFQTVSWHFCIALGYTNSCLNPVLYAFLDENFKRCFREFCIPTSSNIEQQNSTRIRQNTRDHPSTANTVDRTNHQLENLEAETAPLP
Sequence of Delta-type opioid receptor (Rattus norvegicus, UniProt P33533) (P33533 whole entry): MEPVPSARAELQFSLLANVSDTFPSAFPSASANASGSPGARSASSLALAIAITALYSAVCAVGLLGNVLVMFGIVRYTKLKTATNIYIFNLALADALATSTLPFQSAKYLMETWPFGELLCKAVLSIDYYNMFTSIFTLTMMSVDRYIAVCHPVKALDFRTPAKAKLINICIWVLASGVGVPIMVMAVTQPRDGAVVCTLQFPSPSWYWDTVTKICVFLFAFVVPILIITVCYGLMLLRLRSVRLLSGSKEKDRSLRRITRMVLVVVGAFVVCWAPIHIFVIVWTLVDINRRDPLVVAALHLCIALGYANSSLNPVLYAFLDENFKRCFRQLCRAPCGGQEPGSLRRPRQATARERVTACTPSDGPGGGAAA

Structure (SMILES): Cc1cc(O)cc(C)c1C[C@H](N)C(=O)N1CCc2ccccc2C1C(=O)N[C@@H](Cc1ccccc1)C(=O)N[C@@H](Cc1ccccc1)C(N)=O (stereo partly drawn) (H-[Dmt][ξTiq(1-COOH)]FF-NH2)
- Activity [1]: 61%
- Activity [2]: inactive
- Activity [3]: inactive
- inhibition [4]: 73%
- Activity [5]: 46%
- Activity [6]: inactive
- Activity [7]: Dose-dependent effect
- ED50 [7]: 21.7 nmol
- half-life at 10 µM [8]: 6.11 min
- Ki [9]: 5 nM
- Ki [10]: 2 nM
- Activity [11]: Toxic

Structure (SMILES): Cc1cc(O)cc(C)c1C[C@H](N)C(=O)N1CCc2ccccc2C1C(=O)N[C@@H](Cc1ccccc1)[C@@H](O)C(=O)N[C@@H](Cc1ccccc1)C(N)=O (stereo partly drawn)
- inhibition [12]: inactive
- Activity [1]: 42%
- inhibition [13]: inactive
- inhibition [4]: 66%
- Activity [5]: 30%
- inhibition [14]: Active
- EC50 [15]: 23 nM
- Activity [7]: Dose-dependent effect
- ED50 [7]: 1.98 nmol
- ED50 [16]: 0.86 nmol
- Activity [17]: inactive
- Activity [18]: Active
- half-life at 10 µM [8]: > 120 min
- Activity [19]: inactive
- Ki [9]: 8 nM
- Ki [10]: 0.7 nM
- Activity [11]: Non-toxic
- Activity [20]: inactive

Structure (SMILES): CN1CC[C@]23c4c5ccc(O)c4O[C@H]2[C@@H](O)C=C[C@H]3[C@H]1C5 [MORPHINE]
- Activity [21]: Dose-dependent effect
- ED50 [21]: 2.35 nmol
- ED50 [22]: 22.5 nmol
